Experimental data reported in publication PMC12107431 (Nucleic Acids Research, 2025).
Several values for one entry are separate records, joined by “and”; a condition that tells them apart may be missing. Identical values can stand only once. No end group written: not given here.

B1: ETO2-NHR3-4 (NHR3 and NHR4 domains of human ETO2, residues 480-597) (domain or fragment, UniProt O75081 480-597, looked up)
chain: GYVPEDIWRKAEEAVNEVKRQAMSELQKAVSDAERKAHELITTERAKMERALAEAKRQASEDALTVINQQEDSSESCWNCGRKASETCSGCNAARYCGSFCQHRDWEKHHHVCGQSLQ
B3: (M)PPPLx4 (GATAD2A residues 177-284, four polyproline-leucine motifs) (peptide, UniProt Q86YP4 177-284, looked up)
chain: QKPTGSVGSTVTTPPPLVRGTQNIPAGKPSLQTSSARMPGSVIPPPLVRGGQQASSKLGPQASSQVVMPPLVRGAQQIHSIRQHSSTGPPPLLLAPRASVPSVQIQGQ

Legend:
ETO2-NHR4 [1] = target: T1, ETO2-NHR4 (Homo sapiens, UniProt O75081); test: 15N-HSQC chemical shift perturbation titration; format: binding
T1 sequence (O75081 551-597): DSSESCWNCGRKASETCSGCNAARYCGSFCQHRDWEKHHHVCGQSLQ

NHR3 domain of ETO = settings: PKA (RIIα) binding to NHR3 domain of ETO; cited from earlier work
ETO2-NHR3-4 [2] = test: ITC with ETO2-NHR3-4 in the presence of PKA; format: binding, human; settings: ITC KD with vs without PKA (RIIα)
Outline: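 ETO2-NHR3-4 (50 μM) is premixed at a 2:1 molar ratio with PKA (RII)α residues 1–45 (100 μM), both bacterially expressed and purified by Ni affinity, TEV cleavage and size exclusion. N-CoRx2A or PPPLx2A peptide (250 μM) is titrated in: 20 × 2 μL injections 180 s apart at 25 °C, in 25 mM Bis-Tris pH 7.2, 100 mM NaCl, 1 mM DTT, 50 μM ZnSO4. KD is fitted by software and reported as mean ± SD of two runs.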

[3] = target: B3; test: ITC
SEC-MALS = target: the molecule itself; test: SEC-MALS
[4] = target: B1; test: ITC
ETO2-NHR3-4 [5] = test: Isothermal titration calorimetry; format: binding, human; settings: ITC KD ratio
ETO2-NHR4 [6] = target: T1, ETO2-NHR4; test: Isothermal titration calorimetry; format: binding; settings: all four motifs vs single motifs
[7] = target: B1; test: ITC; remark: listed apart in the source

## KYGASSQVVMPPLVRGAQQ-NH2 [MPPL-3]
ETO2-NHR4 [1]
  Kd: 249 ± 3 µM

## PKA (RIIα): cAMP-dependent protein kinase type II-alpha regulatory subunit; residues 1–45 used here
NHR3 domain of ETO
  Kd: 0.128 µM

## PPPLx2A: bacterially expressed GATAD2A residues 177–235, first two motifs (QKPTGSVGSTVTTPPPLVRGTQNIPAGKPSLQTSSARMPGSVIPPPLVRGGQQASSKLG; also: C-terminal Twin-Strep-tag, state not given here)
ETO2-NHR3-4 [2]
  reduction of affinity for ETO2-NHR3-4 by PKA (RIIα): approximately 10 fold

## DSSESCWNCGRKASETCSGCNAARYCGSFCQHRDWEKHHHVCGQSLQ (domain or fragment, UniProt O75081 551-597, looked up) [ETO2-NHR4 (NHR4 domain of human ETO2, residues 551-597)]
[3]
  Kd: 30 µM

## B1
SEC-MALS
  stoichiometry N: 2 and 4

B2: ETO2-NHR3-4 (V497I/A501L) (domain or fragment, human, UniProt O75081 480-597, looked up)
chain: GYVPEDIWRKAEEAVNEIKRQLMSELQKAVSDAERKAHELITTERAKMERALAEAKRQASEDALTVINQQEDSSESCWNCGRKASETCSGCNAARYCGSFCQHRDWEKHHHVCGQSLQ
SEC-MALS
  stoichiometry N: 4

## B3
[4]
  Kd: 3 µM

B4: (M)PPPLx4: bacterially expressed GATAD2A residues 177–284 with four (M)PPPL motifs and C-terminal Twin-Strep-tag (protein)
chain: QKPTGSVGSTVTTPPPLVRGTQNIPAGKPSLQTSSARMPGSVIPPPLVRGGQQASSKLGPQASSQVVMPPLVRGAQQIHSIRQHSSTGPPPLLLAPRASVPSVQIQGQ
modifications: left off: thioredoxin, N-terminal, cleaved | His6, N-terminal, cleaved | Twin-Strep-tag, C-terminal, state not stated
ETO2-NHR3-4 [5]
  increase of binding affinity with ETO2-NHR3-4 compared to the NHR4 domain alone: 10 fold
ETO2-NHR4 [6]
  increase of binding affinity compared to the individual binding sites: up to 10 fold

B5: PPPLx2A (GATAD2A residues 177-235, first two motifs) (peptide, UniProt Q86YP4 177-235, looked up)
chain: QKPTGSVGSTVTTPPPLVRGTQNIPAGKPSLQTSSARMPGSVIPPPLVRGGQQASSKLG
[7]
  KD in the presence of PKA (RIIα): 50 µM
[4]
  Kd: 6 µM
